S1P3 agonist – activates the human S1P3 receptor | AID 373 | 0.1% of 60,000 active | S1P3 NFAT-BLA reporter cells, agonism, FRET ratio; relative to 1 µM S1P, basal subtracted | Q99500 | activation, % at 4.5 µM;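 active = activation above the screen-wide mean plus 3 SD, cut at about 4.5% in these data, passing the limit was not always enough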
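material = human S1P3 NFAT-BLA reporter CHO cells | schedule = 4 h compound at 37 °C, 2 h substrate at RT | measured by = fluorescent BLA substrate, ex 405 nm, em 460/535 nm ratio | controls = 1 µM S1P reference | replication = primary once, confirmation triplicate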
D1 allo mod – allosterically modulates the human D1 dopamine receptor; P21728; B-score at 10 µM; HEK293 D1, CRE-luciferase, dopamine EC30 potentiation; actives deviate in either direction; AID 641; 5.9% of 58,000 active;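 active = luminescence count or its row- and column-corrected plate score outside the 99.7% band of the plate's sample wells, on either side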
M1 agonist – agonists of M1 muscarinic receptor | CHO-M1 cells, Fluo-4 calcium fluorescence, agonist mode; stronger effect = higher value | B-score at 10 µM | 3% of 64,000 active;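 active = fluorescence rise, raw or as B-score row- and column-corrected plate score, outside the 99.7% band of its plate's samples, either direction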
S1P1 ag pot – S1P1 (human) agonism or agonism potentiation; activation, % at 9.5 µM; AID 449; S1P1 CRE-bla cells, forskolin, beta-lactamase FRET, potentiator mode; S1P1 agonist co-added at EC20, 2 nM; 100% = saturating reference agonist, 0% = basal; 0.57% of 56,000 active; P21453;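 active = activation above a cutoff set at the mean activation of all tested compounds plus 3 SD, cut at about 54% in these data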;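 note: forskolin at 4 µM as EC80 and the EC20 agonist is SEW2871; 100% = SEW2871 at its EC100 plus forskolin at EC80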
Target sequence (P21453 whole entry, looked up): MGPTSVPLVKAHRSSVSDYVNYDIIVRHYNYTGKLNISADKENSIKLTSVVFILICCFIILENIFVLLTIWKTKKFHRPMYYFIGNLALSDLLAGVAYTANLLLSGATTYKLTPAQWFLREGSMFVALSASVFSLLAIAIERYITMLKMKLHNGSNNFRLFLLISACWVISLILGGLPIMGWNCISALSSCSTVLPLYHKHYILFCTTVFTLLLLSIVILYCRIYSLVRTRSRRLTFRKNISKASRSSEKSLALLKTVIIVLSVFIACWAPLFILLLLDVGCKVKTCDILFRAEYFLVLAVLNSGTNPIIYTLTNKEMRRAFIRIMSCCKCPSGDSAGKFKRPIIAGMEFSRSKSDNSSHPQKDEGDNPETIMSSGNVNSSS
M1 antagonist – M1 muscarinic receptor (rat) antagonism. 3.4% of 64,000 active. B-score at 10 µM. AID 628. CHO-M1 cells, Fluo-4 calcium, ACh EC80 antagonist mode; stronger effect = lower value. P08482;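 active = calcium fluorescence response, raw or row-and-column corrected B-score, differing from the plate sample mean either way at a set confidence level, mostly lower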
D1 mod confirm – confirmation of human D1 dopamine receptor allosteric modulators; HEK293 D1 CRE-luciferase, dopamine EC30 potentiation; stronger effect = higher value; shares compounds with D1 allo mod; 88% of 2,200 active; luminescence at 10 µM;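 active = luminescence in either of two replicates above the same-plate mean plus 3 SD of the low-dose dopamine control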
D1 ag no DA – D1 (human) signaling in absence of dopamine; shares compounds with D1 allo mod; HEK293 D1 CRE-luciferase, luminescence, no dopamine; stronger effect = higher value; 0.8% of 1,900 active; luminescence at 10 µM; AID 646; in the data active = luminescence above about 3900
Isoprot counter – isoproterenol response counter-screen activity for D1 modulators. luminescence at 10 µM. 63% of 2,200 active. AID 647. shares compounds with D1 allo mod. HEK293 D1 CRE-luciferase, isoproterenol EC30 counter-screen; stronger effect = higher value;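 active = luminescence in either replicate above plate mean of wells with a partly effective reference agonist dose plus 3 SD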;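 note: isoproterenol raises cAMP through native beta-adrenoceptor Gs so signal bypasses D1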
Active calls of the source: *; · = no result given. Only some compounds are listed: those with a hit (about 11% of all), similar ones and a draw of the others.

SMILES | S1P3 agonist | D1 allo mod | M1 agonist | S1P1 ag pot | M1 antagonist | D1 mod confirm | D1 ag no DA | Isoprot counter
CC1CCN(CCCn2c(=S)[nH]c3ccccc3c2=O)CC1 | -1 | -0.71 | 0.043 | 4 | -0.47 | · | · | ·
COc1ccc(OC)c(NC(=O)CN(c2ccc(OC)c(Cl)c2)S(C)(=O)=O)c1 | 0 | 4* | -0.62 | -7 | -0.077 | 16872* | 1728 | 4068*
O=C(c1cc(C2CC2)on1)N1CCN(c2ccc(F)cc2)CC1 | 0 | -0.54 | 0.012 | -9 | 0.78 | · | · | ·
CCOC(=O)c1c(N)nn(C(=O)C(C)(C)C)c1-c1ccccc1 | 0 | 1.5 | -0.038 | 15 | -0.39 | · | · | ·
Cn1c(=O)c2c(nc(NCc3cccnc3)n2Cc2cccc(C(F)(F)F)c2)n(C)c1=O | -1 | -0.91 | -0.27 | 14 | 0.46 | · | · | ·
CCOC(=O)N1CCN(C(=O)CN(c2ccc(Oc3ccccc3)cc2)S(C)(=O)=O)CC1 | · | · | -1.9 | · | -0.18 | · | · | ·
c1ccc(-c2cnnc(SCc3cn4cccnc4n3)n2)cc1 | 1 | 8.5* | -0.37 | -78 | -0.57 | 14784* | 1868 | 3272*
CCSc1nc(-c2ccc(OC)cc2)n(-c2nc3ccccc3s2)n1 | 1 | 0.2 | 1.6 | -9 | -0.52 | · | · | ·
CC1(C)CC2CC(C)(CN2C(=O)C23CCC(C)(C(=O)O2)C3(C)C)C1 (centres undefined) | -1 | -1.1 | 0.55 | · | -0.2 | · | · | ·
COc1ccc(-c2nn3c(-c4ccccc4)nnc3s2)cc1 | -1 | 5.5* | 0.27 | -8 | -0.71 | 11796* | 1844 | 3672*
Cc1ccc2nc(NC(=O)c3ccc(Cn4cc(Cl)cn4)o3)sc2c1 | -1 | 6.6* | 1.5 | 7 | 1.1 | 5608 | 1540 | 2428
COc1ccc(-c2coc3cc(O)cc(O)c3c2=O)cc1 | -2 | 6.2* | 0.53 | -17 | -3.1 | 9820* | 1216 | 3072
N#Cc1c(N)nc(SCc2ccccc2)c(C#N)c1-c1ccco1 | 1 | 4.2* | -0.64 | -45 | 0.35 | 9744* | 1440 | 4144*
Cn1cc(CC(=O)NCCCN2CCCC2=O)c2ccccc21 | 0 | -0.087 | 0.86 | 9 | 0.00093 | · | · | ·
Cc1cccc(NC(=O)c2ccccc2C(=O)O)c1 | 1 | 0.61 | · | -3 | · | · | · | ·
CCCc1nn(CCc2ccccn2)c(N)c1CC | 0 | 0.4 | 0.21 | -1 | -0.2 | · | · | ·
Clc1ccc(C2=Nn3c(nnc3-c3n[nH]c4c3CCC4)SC2)cc1Cl | 0 | 9.4* | -0.082 | -100 | -0.58 | 6068* | 1632 | 4288*
Cc1onc(-c2ccccc2Cl)c1C(=O)N1CCN(c2cccc(Cl)c2)CC1 | -1 | · | 0.49 | 29 | -0.064 | · | · | ·
CCN(CC)CC(=O)n1c2c(c3ccccc31)CCCC2 | -1 | -0.33 | 0.8 | -18 | 0.00065 | · | · | ·
CCOc1ccccc1-n1c(SCC(=O)Nc2ccc(CC)cc2)nc2n[nH]c(C)c2c1=N | 4 | 2* | -0.66 | -33 | -0.32 | 7472 | 1852 | 2672
CC(=O)N=c1sc2nc3ccccc3nc2n1N(C(C)=O)C(C)=O | 0 | 2.8* | -0.055 | -13 | 0.42 | 8388* | 1468 | 2452
COC(=O)c1ccc(CSc2nc3c(cnn3-c3ccccc3)c(=O)[nH]2)o1 | -2 | 6.5* | -0.18 | -37 | 0.28 | 12392* | 1648 | 4400*
COc1ccc(CCCNC(=O)CC#N)cc1OC | -2 | · | -0.69 | -4 | 0.058 | · | · | ·
CCOc1ccc(-c2nn[nH]n2)cc1 | -2 | -0.5 | 0.8 | 4 | 0.044 | · | · | ·
COc1ccccc1-c1nn2c(-c3ccco3)nnc2s1 | -2 | · | 2.7 | -5 | -0.86 | · | · | ·
O=C(CC1(C(F)(F)F)OCCO1)Nc1ccc2c(c1)OCO2 | -1 | -0.82 | -1.3 | 15 | 0.3 | · | · | ·
